From ChEMBL document CHEMBL3352726, “Constrained bithiazoles: small molecule correctors of defective ΔF508-CFTR protein trafficking” (J Med Chem, 2014) come the findings set out here.

Molecules are shown by their SMILES. pEC50: −log10 of the molar value.

In this assay the target is Cystic fibrosis transmembrane conductance regulator (Homo sapiens, UniProt P13569, F508DEL). In words: Correction of defective trafficking of human deltaF508 mutant CFTR protein expressed in FRT epithelial cells coexpressing YFP-H148Q/I152L protein assessed as iodide influx for 16 to 20 hrs by fluorescence assay. It counts as cell-based, Epithelial cell. The note with it: read-out: IC50 (the source's name). The procedure, abridged: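 FRT cells stably coexpressing human ΔF508-CFTR and YFP-H148Q/I152L, grown 24 h at 37 °C (5% CO2), then exposed 16–20 h to compound at various concentrations; DMSO vehicle negative control and a bithiazole benzamide positive control. Washed, 20 min in PBS with forskolin 20 μM plus genistein 50 μM. YFP fluorescence (ex 500/em 535 nm) read 2 s baseline, then 12 s after iodide-substituted PBS addition. Influx rate came from exponential fit of final 11.5 s, extrapolated initial slope, normalized to background-subtracted initial fluorescence. EC50/Vmax came from four-parameter logistic fit.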
Chain of Cystic fibrosis transmembrane conductance regulator (P13569 as listed by the source): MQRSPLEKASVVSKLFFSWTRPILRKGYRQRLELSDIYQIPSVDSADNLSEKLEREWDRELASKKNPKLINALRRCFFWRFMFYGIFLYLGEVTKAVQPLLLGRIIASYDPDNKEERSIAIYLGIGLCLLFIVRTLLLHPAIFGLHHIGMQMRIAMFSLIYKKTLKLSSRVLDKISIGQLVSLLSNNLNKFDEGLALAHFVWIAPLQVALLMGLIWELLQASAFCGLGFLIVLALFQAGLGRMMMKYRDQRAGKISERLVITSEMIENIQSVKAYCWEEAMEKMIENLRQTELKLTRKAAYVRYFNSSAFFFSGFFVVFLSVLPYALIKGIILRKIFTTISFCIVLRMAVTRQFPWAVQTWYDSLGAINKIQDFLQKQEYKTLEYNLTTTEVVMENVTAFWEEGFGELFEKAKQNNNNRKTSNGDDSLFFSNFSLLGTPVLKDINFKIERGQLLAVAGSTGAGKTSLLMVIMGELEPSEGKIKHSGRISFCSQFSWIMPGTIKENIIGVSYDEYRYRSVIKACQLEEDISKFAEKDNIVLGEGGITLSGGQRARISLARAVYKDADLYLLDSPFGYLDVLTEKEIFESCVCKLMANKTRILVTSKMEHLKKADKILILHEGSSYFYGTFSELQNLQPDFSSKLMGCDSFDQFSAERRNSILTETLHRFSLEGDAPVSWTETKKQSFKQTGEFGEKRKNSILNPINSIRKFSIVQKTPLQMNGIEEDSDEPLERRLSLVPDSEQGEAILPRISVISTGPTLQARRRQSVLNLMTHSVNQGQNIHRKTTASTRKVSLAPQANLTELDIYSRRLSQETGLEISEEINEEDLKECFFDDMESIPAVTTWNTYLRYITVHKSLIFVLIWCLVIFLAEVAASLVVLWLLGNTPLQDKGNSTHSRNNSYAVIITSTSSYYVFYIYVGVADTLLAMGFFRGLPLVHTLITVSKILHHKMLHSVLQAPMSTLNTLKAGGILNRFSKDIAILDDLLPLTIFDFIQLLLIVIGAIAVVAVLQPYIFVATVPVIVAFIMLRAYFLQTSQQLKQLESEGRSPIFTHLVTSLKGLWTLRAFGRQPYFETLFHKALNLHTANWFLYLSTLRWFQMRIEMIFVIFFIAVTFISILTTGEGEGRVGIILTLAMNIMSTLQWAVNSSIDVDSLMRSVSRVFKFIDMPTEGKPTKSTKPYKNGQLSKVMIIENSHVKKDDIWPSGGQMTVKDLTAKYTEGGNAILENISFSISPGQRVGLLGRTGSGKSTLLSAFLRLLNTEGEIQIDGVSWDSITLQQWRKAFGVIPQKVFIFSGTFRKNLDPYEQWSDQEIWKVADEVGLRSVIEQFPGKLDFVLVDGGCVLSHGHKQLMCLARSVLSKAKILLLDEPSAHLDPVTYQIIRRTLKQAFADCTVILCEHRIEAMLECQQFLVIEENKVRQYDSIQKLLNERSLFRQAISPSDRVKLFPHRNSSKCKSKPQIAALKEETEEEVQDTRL

For `COc1ccc(Cl)cc1Nc1nc2c(s1)CCCCc1nc(NC(=O)C(C)(C)C)sc1-2`, the pEC50 is 5.39.
As for `CN(C)c1ccc(Cl)cc1Nc1nc2c(s1)CCCc1nc(NC(=O)C(C)(C)C)sc1-2`, the pEC50 was 5.16.
On to `COC(=O)CCC(=O)Nc1nc2c(s1)-c1nc(Nc3cc(Cl)ccc3OC)sc1CCCC2`, for which the pEC50 was 5.08.
In the case of `COc1ccc(Cl)cc1Nc1nc2c(s1)CCCc1nc(N)sc1-2`, the pEC50 was 4.96.
In the case of `Cc1cccnc1Nc1nc2c(s1)CCCc1nc(NC(=O)C(C)(C)C)sc1-2`, the pEC50 is 5.14.
With `COc1ccc(Cl)cc1Nc1nc2c(s1)CCCc1nc(NC(=O)C3CC3)sc1-2`, the pEC50 was 5.05.
Turning to `COc1ccc(Cl)cc1Nc1nc2c(s1)CCCc1nc(NC(=O)C(C)(C)C)sc1-2`, the pEC50 is 5.64.
The value for `CN(C)c1cccc(Nc2nc3c(s2)CCCc2nc(NC(=O)C(C)(C)C)sc2-3)c1` was 5.66; that for `COc1ccc(Cl)cc1Nc1nc2c(s1)CCCc1nc(NC(=O)c3ccno3)sc1-2` was 5.32.
As for `COC(=O)CCC(=O)Nc1nc2c(s1)-c1nc(Nc3cc(Cl)ccc3OC)sc1CCC2`, the pEC50 was 5.06.
The value for `COc1ccc(Cl)cc1Nc1nc2c(s1)CCCCc1nc(NC(=O)c3ccno3)sc1-2` was 5.18; that for `COc1ccc(Cl)cc1Nc1nc2c(s1)CCCCc1nc(NC(=O)C3CC3)sc1-2` was 5.35.
The value for `Cc1cccnc1Nc1nc2c(s1)CCCCc1nc(NC(=O)C(C)(C)C)sc1-2` was 5.28; that for `CCC(C)C(=O)Nc1nc2c(s1)-c1nc(Nc3cc(Cl)ccc3OC)sc1CCC2` (stereo not drawn) was 5.18; that for `COc1ccc([N+](=O)[O-])cc1Nc1nc2c(s1)CCCc1nc(NC(=O)C(C)(C)C)sc1-2` was 5.44.
In the case of `COc1ccc(Cl)cc1Nc1nc2c(s1)CCCCc1nc(N)sc1-2` it was 5.04.
With `CN(C)c1ccc(Cl)cc1Nc1nc2c(s1)CCCCc1nc(NC(=O)C(C)(C)C)sc1-2`, the pEC50 is 5.68.
The value for `COc1ccc([N+](=O)[O-])cc1Nc1nc2c(s1)CCCCc1nc(NC(=O)C(C)(C)C)sc1-2` was 6.05.
On to `COc1ccc(Cl)cc1Nc1nc2c(s1)CCCCc1nc(NC(=O)C(C)C)sc1-2`, for which the pEC50 is 5.06.
On to `COc1ccc(Cl)cc1Nc1nc(-c2sc(NC(=O)c3ccccc3)nc2C)cs1`, for which the pEC50 was 5.22.
The value for `CN(C)c1cccc(Nc2nc3c(s2)CCCCc2nc(NC(=O)C(C)(C)C)sc2-3)c1` was 5.28; that for `COc1ccc(Cl)cc1Nc1nc2c(s1)CCCc1nc(NC(=O)C(C)C)sc1-2` was 5.24; that for `CCC(C)C(=O)Nc1nc2c(s1)-c1nc(Nc3cc(Cl)ccc3OC)sc1CCCC2` (stereo not drawn) was 5.54.
